Measured values taken from publication PMC8865112 (Journal of Enzyme Inhibition and Medicinal Chemistry, 2022).

Tests used:
A549/DDP [1] = assay: CCK-8 cell growth and sensitisation to DDP; type: cell-based, human
Procedure, shortened: (§1)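 Exponential-phase cells were trypsinised, diluted to 5 × 10^7/l and plated, then cultured 24 h at 37 °C. Test compound was added where indicated (DMF <0.2%), and DDP (saline stock 5.0 mM) was added 1 h later. After 72 h at 37 °C, CCK-8 was applied for 2 h and A450 was read. Live cells were calculated as % of the no-DDP, no-inhibitor control. Done in triplicate.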

SGC7901/DDP [2] = assay: CCK-8 cell growth and sensitisation to DDP; type: cell-based, human
Procedure, shortened: as §1

SK-OV-3/DDP = assay: CCK-8 cell growth and sensitisation to DDP; type: cell-based, human; conditions: SK-OV-3/DDP cells versus SK-OV-3 cells
Procedure, shortened: as §1

COC1/DDP = assay: CCK-8 cell growth and sensitisation to DDP; type: cell-based, human
Procedure, shortened: as §1

A549/DDP [3] = assay: Apoptosis percentages; type: cell-based, human; conditions: DDP alone 2.0 μM, EDEA alone 1.0 and 2.0 μM
SGC7901/DDP [4] = assay: Apoptosis percentages; type: cell-based, human; conditions: DDP alone 2.0 μM, EDEA alone 1.0 and 2.0 μM
drug-resistant cancers = conditions: cited from earlier work

Row | Compound | IC50 value of DDP in resistant versus parental cells (A549/DDP [1]) [fold] | IC50 value of DDP in resistant versus parental cells (SGC7901/DDP [2]) [fold] | IC50 value of DDP in resistant versus parental cells (SK-OV-3/DDP) [fold] | IC50 value of DDP in resistant versus parental cells (COC1/DDP) [fold] | effect of single agent on apoptosis percentages (A549/DDP [3]) | effect of single agent on apoptosis percentages (SGC7901/DDP [4]) | level that sensitised drug-resistant cancers to DDP in vitro (drug-resistant cancers) [µM]
1 | N.N.[Cl][Pt][Cl] [DDP, cisplatin] | ~7 | ~3 | ~4 | ~4 | did not greatly alter | did not greatly alter | 
2 | C=C(CC)C(=O)c1ccc(OCC(=O)O)c(Cl)c1Cl [EAA, ethacrynic acid] |  |  |  |  |  |  | ~20
